{"source": "paper PMC10560980", "about": "(International Journal for Parasitology: Drugs and Drug …, 2023)", "key": {"[1]": {"test_system": "assemblage B G. duodenalis BRIS/91/HEPU/1279 trophozoites", "experiment": "G. duodenalis compound susceptibility assay", "assay_type": "cell-based", "settings": "Giardia duodenalis"}, "[2]": {"test_system": "BRIS/91/HEPU/1279 trophozoites", "experiment": "Minimum lethal concentration", "assay_type": "cell-based, Giardia duodenalis", "settings": "48 h exposure, then four days in culture", "in_short": "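Assemblage B BRIS/91/HEPU/1279 trophozoites in modified TYI-S-33 were exposed to compound for 48 h. They were then returned to drug-free culture for four more days and imaged by brightfield at 10x to judge regrowth. Albendazole ran alongside. Experiments were done at least three times in duplicate.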"}, "[3]": {"test_system": "Neonatal Foreskin Fibroblasts (NFF)", "experiment": "Mammalian cell susceptibility assay", "assay_type": "cell-based, human", "settings": "for IC50: read-out: IC50 (M; mean ± SD) NFF; for Selectivity: NFF IC50 / Giardia IC50"}, "[4]": {"test_system": "L. donovani DD8 amastigotes", "experiment": "L. donovani intracellular amastigote imaging assay in THP-1 cells", "assay_type": "cell-based", "settings": "Leishmania donovani, THP-1, 96 h, read-out: IC50 (M; mean ± SD) L. donovani", "in_short": "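L. donovani DD8 promastigotes were kept in modified M199 Hanks medium, pH 6.8, with 10% heat-inactivated FBS at 27 °C. PMA-differentiated THP-1 cells were infected with metacyclic promastigotes (1:5 host:parasite), then exposed 96 h to 80–0.004 µM final. Cells were fixed in 4% paraformaldehyde, stained with SYBR green/CellMask Deep Red and imaged at 20x; an infected cell held >3 parasites. Controls were 2 µM amphotericin B and 0.4% DMSO. Assays ran twice in triplicate; IC50 came from 4-parameter regression.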"}, "[5]": {"test_system": "Escherichia coli (ATCC 25922)", "experiment": "Antibacterial microbroth dilution", "assay_type": "cell-based", "settings": "20 h exposure, LB broth", "in_short": "(§1)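 Broth microdilution per CLSI in LB broth. A 20 mM test-compound solution was diluted in LB broth. Organisms were exposed to compound for 20 h, then growth inhibition was scored to define the MIC. Ampicillin was the positive control.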"}, "[6]": {"test_system": "Enterococci faecalis (ATCC 29212)", "experiment": "Antibacterial microbroth dilution", "assay_type": "cell-based", "settings": "20 h exposure, LB broth", "in_short": "as §1"}, "[7]": {"test_system": "Staphylococcus aureus (ATCC 29213)", "experiment": "Antibacterial microbroth dilution", "assay_type": "cell-based", "settings": "20 h exposure, LB broth", "in_short": "as §1"}, "[8]": {"test_system": "Plasmodium falciparum 3D7 asexual erythrocytic parasites", "experiment": "48 h [3H]-hypoxanthine incorporation assay", "assay_type": "cell-based", "settings": "for IC50: Plasmodium falciparum, 3D7, 48 h, read-out: IC50 (M; mean ± SD) P. falciparum; for average % inhibition at highest concentration tested, P. falciparum: at 5.0 × 10^−5 M (50 μM), 50 µM", "in_short": "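Compound exposure and [3H]-hypoxanthine uptake ran 48 h. Controls were uninfected RBC background, untreated, DMSO vehicle and chloroquine. % inhibition was taken versus matched vehicle minus background. At least two independent assays were run in triplicate. Where no IC50 could be fitted, % inhibition at the highest concentration was reported.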"}, "[9]": {"test_system": "Trypanosoma cruzi Tulahuen strain intracellular amastigotes", "experiment": "T. cruzi intracellular amastigote imaging assay in 3T3 cells", "assay_type": "cell-based", "settings": "for IC50: Trypanosoma cruzi, TULAHUEN, NIH3T3, read-out: IC50 (M; mean ± SD) T. cruzi", "in_short": "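T. cruzi Tulahuen was maintained in 3T3 fibroblasts in phenol red-free RPMI with 10% FBS and passaged with freshly egressed trypomastigotes. Intracellular amastigotes were scored by high-content imaging, with final concentrations up to 73.2 µM. Each compound was run as single point over three experimental replicates. Controls were 30 µM puromycin (host cells) and 12 µM nifurtimox (amastigotes). IC50 came from 4-parameter variable-slope nonlinear regression.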"}, "[10]": {"test_system": "G. duodenalis BAH2c2", "experiment": "In vivo efficacy in mouse model of giardiasis", "design": "species or system outbred Swiss mice", "in_short": "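Seven-day-old outbred Swiss pups (groups of ten) were orally gavaged with 10^5 BAH2c2 trophozoites in 0.9% saline. Faecal cysts were tracked daily by centrifugal flotation and immunofluorescence counting. About 1 week post-infection, mice received oral gavage once daily for three days: vehicle, test compound, or metronidazole 100 mg/kg. The next day, small-intestine trophozoites were counted manually and large-intestine cysts per gram. Efficacy followed WAAVP guidelines; groups were compared by t-test.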"}, "[11]": {"test_system": "faecal microbiome", "experiment": "Microbiome assessment", "assay_type": "in vivo, outbred Swiss mice", "in_short": "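Three groups of 12 outbred Swiss mice received vehicle control, metronidazole 100 mg/kg or test compound 7.4 mg/kg daily on days 1, 2 and 3. Faecal samples were collected from individual animals on days 0–5 and stored at room temperature in 80% ethanol. About 0.2 g of each sample was homogenised with glass beads in lysis buffer for 16S rRNA profiling.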"}, "[12]": {"test_system": "MTZ resistant assemblage B BRIS/91/HEPU/1279m1 parasites", "experiment": "G. duodenalis compound susceptibility assay", "assay_type": "cell-based", "settings": "Giardia duodenalis, 48 h, read-out: IC50 (nM; mean ± SD) AB-MTZ", "in_short": "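The metronidazole-resistant assemblage B line was kept in modified TYI-S-33 with 10% heat-inactivated FBS and penicillin/streptomycin under 15 µM metronidazole, withdrawn two days before testing. Trophozoites had 48 h dose-response exposure and were scored by automated microscopy, at least three times in triplicate. Inhibition was taken versus DMSO vehicle minus media background. IC50 came from 4-parameter variable-slope nonlinear regression.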"}, "[13]": {"experiment": "Aqueous solubility", "assay_type": "physicochemical"}, "[14]": {"test_system": "G. duodenalis BRIS/87/HEPU/713 assemblage A", "experiment": "G. duodenalis compound susceptibility assay", "assay_type": "cell-based", "settings": "Giardia duodenalis, 48 h, read-out: IC50 (nM; mean ± SD) AA"}, "[15]": {"test_system": "Human Embryonic Kidney (HEK-293) cells", "experiment": "Mammalian cell susceptibility assay, HEK-293", "assay_type": "cell-based", "settings": "HEK293, read-out: growth inhibition, HEK293"}, "[16]": {"experiment": "Storage stability of solid", "assay_type": "physicochemical", "settings": "crystalline solid; ambient conditions; several months"}, "[17]": {"test_system": "Giardia", "settings": "in humans; ref Nabarro et al., 2015; cited from earlier work"}, "[18]": {"settings": "48 h, read-out: IC50 (M; mean ± SD) Giardia (48h), Compounds Australia samples, assemblage B BRIS/91/HEPU/1279 trophozoites, 48 h, > = highest concentration tested"}, "[19]": {"settings": "read-out: IC50 (M; mean ± SD) Giardia AB, purchased (ChemDiv) or synthesized batches, assemblage B BRIS/91/HEPU/1279"}, "[20]": {"settings": "0.74 mg/kg for three days, oral gavage, PBS vehicle"}, "[21]": {"settings": "7.4 mg/kg daily for three days, 50%PBS/DMSO vehicle, P > 0.05"}, "[22]": {"settings": "100 mg/kg for three days, positive control, first experiment"}}, "note": "“Also recorded” adds a separate entry of the source. Where two headings read alike, the source gives them in different places.", "data": [{"smiles": "CCCSc1ccc2nc(NC(=O)OC)[nH]c2c1", "note": "[ABZ, Albendazole, reference compound]", "values": [{"measurement": "IC50", "setting": "[1]; [18]", "value": 57, "unit": "nM"}, {"measurement": "IC50", "setting": "[1]; [19]", "value": 57, "unit": "nM"}, {"measurement": "minimum lethal concentration (MLC)", "setting": "[2]", "value": 0.15, "unit": "µM"}, {"measurement": "IC50", "setting": "[3]; Homo sapiens, Fibroblast", "value": 1100, "unit": "nM"}, {"measurement": "Selectivity", "setting": "[3]", "value": 19.3}]}, {"smiles": "C[C@@H]1[C@H](O)[C@@H](C)/C=C/C=C/C=C/C=C/C=C/C=C/C=C/[C@H](O[C@@H]2O[C@H](C)[C@@H](O)[C@H](N)[C@@H]2O)C[C@@H]2O[C@](O)(C[C@@H](O)C[C@@H](O)[C@H](O)CC[C@@H](O)C[C@@H](O)CC(=O)O[C@H]1C)C[C@H](O)[C@H]2C(=O)O", "note": "[AMB, Amphotericin B, reference compound]", "values": [{"measurement": "IC50", "setting": "[4]", "value": 87, "unit": "nM"}]}, {"smiles": "CC1(C)S[C@@H]2[C@H](NC(=O)[C@H](N)c3ccccc3)C(=O)N2[C@H]1C(=O)O", "note": "[AMP, ampicillin, reference compound]", "values": [{"measurement": "MIC (M) E. coli", "setting": "[5]", "value": "<3.7e-05", "unit": "M"}, {"measurement": "MIC (M) E. faecalis", "setting": "[6]", "value": "<3.7e-05", "unit": "M"}, {"measurement": "MIC (M) S. aureus", "setting": "[7]", "value": "<3.7e-05", "unit": "M"}]}, {"smiles": "CCN(CC)CCCC(C)Nc1ccnc2cc(Cl)ccc12", "note": "(stereo not shown) [CQ, chloroquine, reference compound]", "values": [{"measurement": "IC50", "setting": "[8]", "value": 14, "unit": "nM"}, {"measurement": "IC50", "setting": "[3]; Homo sapiens, Fibroblast", "value": 31000, "unit": "nM"}]}, {"smiles": "Cc1cc2[nH]c(C(=O)Nc3ccccc3Cl)c(CN3CCOCC3)c2s1", "note": "[Compound 2, N-(2-chlorophenyl)-2-methyl-6-(morpholinomethyl)-4H-thieno [3,2-b]pyrrole-5-carboxamide]", "values": [{"measurement": "MIC (M) E. coli", "setting": "[5]", "value": ">0.0002", "unit": "M"}, {"measurement": "IC50", "setting": "[4]", "value": "> 80000", "unit": "nM"}, {"measurement": "IC50", "setting": "[1]; [18]", "value": 310, "unit": "nM"}, {"measurement": "IC50", "setting": "[1]; 48 h, read-out: IC50 (nM; mean ± SD) AB, purchased/resynthesised batches, 48 h, BRIS/91/HEPU/1279 assemblage B", "value": "8.6 to 12", "unit": "nM"}, {"measurement": "IC50", "setting": "[1]; [19]", "value": 12, "unit": "nM"}, {"measurement": "IC50", "setting": "[9]", "value": "> 73000", "unit": "nM"}, {"measurement": "growth inhibition, T. cruzi", "setting": "[9]; up to highest concentration tested", "value": "< 50", "unit": "%"}, {"measurement": "reduction of cyst burden vs vehicle", "setting": "[10]; [20]", "value": 98.8, "unit": "%"}, {"measurement": "reduction of trophozoite burden vs vehicle", "setting": "[10]; [20]", "value": 73.5, "unit": "%"}, {"measurement": "reduction of cyst burden vs vehicle", "setting": "[10]; [21]", "value": 80.1, "unit": "%"}, {"measurement": "reduction of trophozoite burden vs vehicle", "setting": "[10]; [21]", "value": 54.2, "unit": "%"}, {"measurement": "change in bacterial profile of faecal microbiome", "setting": "[11]; 7.4 mg/kg daily for three days", "value": "does not impact the normal gut microbiota; also recorded: did not detect any significant (P < 0.05) changes in the bacterial profile; also recorded: did not significantly impact the gut microbial diversity"}, {"measurement": "IC50", "setting": "[12]", "value": 5.5, "unit": "nM"}, {"measurement": "minimum lethal concentration (MLC)", "setting": "[2]", "value": 0.062, "unit": "µM"}, {"measurement": "aqueous solubility", "setting": "[13]", "value": "poor"}, {"measurement": "IC50", "setting": "[14]", "value": 10, "unit": "nM"}, {"measurement": "inhibition at 100 µM", "setting": "[15]", "value": "< 50", "unit": "%"}, {"measurement": "MIC (M) E. faecalis", "setting": "[6]", "value": ">0.0002", "unit": "M"}, {"measurement": "stability to storage", "setting": "[16]", "value": "stable"}, {"measurement": "IC50", "setting": "[8]", "value": "> 50000", "unit": "nM"}, {"measurement": "average % inhibition at highest concentration tested, P. falciparum", "setting": "[8]", "value": "< 50", "unit": "%"}, {"measurement": "average % inhibition at highest concentration tested, P. falciparum", "setting": "[8]; listed as 2b", "value": 2.0, "unit": "%"}, {"measurement": "IC50", "setting": "[3]; Homo sapiens, Fibroblast", "value": "> 10000", "unit": "nM"}, {"measurement": "inhibition at 100 µM", "setting": "[3]; Homo sapiens, Fibroblast, read-out: growth inhibition, NFF", "value": "< 50", "unit": "%"}, {"measurement": "Selectivity", "setting": "[3]", "value": ">32"}, {"measurement": "selectivity indices", "setting": "[3]; follow up studies, NFF and HEK293 vs Giardia", "value": "> 8333"}, {"measurement": "MIC (M) S. aureus", "setting": "[7]", "value": ">0.0002", "unit": "M"}]}, {"smiles": "Cc1ncc([N+](=O)[O-])n1CCO", "note": "[MTZ, metronidazole, reference compound]", "values": [{"measurement": "reduction of cyst burden vs vehicle", "setting": "[10]; [22]", "value": 65.6, "unit": "%"}, {"measurement": "reduction of trophozoite burden vs vehicle", "setting": "[10]; [22]", "value": 98.1, "unit": "%"}, {"measurement": "change in bacterial profile of faecal microbiome", "setting": "[11]; 100 mg/kg daily for three days", "value": "significant shift from the vehicle (DMSO/PBS) and compound 2 exposed mice from Day 1–3"}, {"measurement": "reported failure rates", "setting": "[17]", "value": "up to 40%"}]}, {"smiles": "CC1CS(=O)(=O)CCN1/N=C/c1ccc([N+](=O)[O-])o1", "note": "(stereo not shown) [NFX, nifurtimox, reference compound]", "values": [{"measurement": "IC50", "setting": "[9]", "value": 980, "unit": "nM"}]}]}
